The record followed here is ChEMBL document CHEMBL3351961, “In vitro antitumor activity evaluation of some 1,2,4-triazine derivatives bearing piperazine amide moiety against breast cancer cells” (Bioorg Med Chem, 2014).

Activity calls are given as the source filed them. No cut-off for these calls is given here.

The subject of assay [1] is MCF7. Nature of the assay: Cytotoxicity against human MCF7 cells after 24 hrs by MTT assay. The class given is functional, cell-based. The settings on record: MCF7, 24 h, in the assay text read “XTT assay” for “MTT assay”. The procedure, abridged:
(§1)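 Cells grown in RPMI with fetal calf serum, penicillin/streptomycin, 37 °C, 5% CO2. Seeded 2 × 10^4 cells/well, then 24 h. Medium replaced with compound at 3.9–500 µg/ml (DMSO stocks diluted in medium, final DMSO under 0.1%). XTT read-out of mitochondrial activity: 3 h at 37 °C, OD 480 nm (reference 680 nm). IC50 by non-linear regression; duplicate experiments; cisplatin positive control.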

The nature of assay [2]: Cytotoxicity against mouse NIH/3T3 cells after 24 hrs by MTT assay. The settings on record: NIH3T3, 24 h, in the assay text read “XTT assay” for “MTT assay”. The assay is classed as cell-based. In short, it runs like this:
as §1

Assay [3] concerns MCF7. Nature of the assay: Inhibition of DNA synthesis in human MCF7 cells at 0.5 times cytotoxic IC50 level after 24 hrs by 5-bromo-20-deoxy-uridine incorporation method. The assay is classed as functional. The procedure, abridged:
(§2)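 BrdU ELISA on MCF-7 seeded at 2 × 10^4 cells/well. Compounds given at IC50/2, IC50 and 2 × IC50 (from the XTT assay) for 24 h or 48 h. BrdU added for 2 h at 37 °C, then anti-BrdU-POD for 90 min, three PBS washes and colorimetric substrate. Untreated control absorbance set as 0% inhibition. Means of two independent experiments ± SD of four wells; cisplatin positive control.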

The subject of assay [4] is MCF7. Nature of the assay: Inhibition of DNA synthesis in human MCF7 cells at cytotoxic IC50 level after 24 hrs by 5-bromo-20-deoxy-uridine incorporation method. The class given is functional. In short, it runs like this: as §2
Assay [5] concerns MCF7. Nature of the assay: Inhibition of DNA synthesis in human MCF7 cells at 2 times cytotoxic IC50 level after 24 hrs by 5-bromo-20-deoxy-uridine incorporation method. The assay is classed as functional. In short, it runs like this: as §2
Assay [6] has as its system MCF7. In words: Inhibition of DNA synthesis in human MCF7 cells at 0.5 times cytotoxic IC50 level after 48 hrs by 5-bromo-20-deoxy-uridine incorporation method. The class given is functional. In short, it runs like this: as §2
Assay [7] concerns MCF7. In words: Inhibition of DNA synthesis in human MCF7 cells at cytotoxic IC50 level after 48 hrs by 5-bromo-20-deoxy-uridine incorporation method. The assay is classed as functional. In short, it runs like this: as §2
Assay [8] deals with MCF7. In words: Inhibition of DNA synthesis in human MCF7 cells at 2 times cytotoxic IC50 level after 48 hrs by 5-bromo-20-deoxy-uridine incorporation method. The assay is classed as functional. The procedure, abridged:
as §2

Assay [9] has as its system MCF7. Nature of the assay: Induction of apoptosis in human MCF7 cells assessed as viable cells level at cytotoxic IC50 level after 24 hrs by Annexin V/PI dual staining based flow cytometry (reference value: 94.36 %). The assay is classed as functional.
Assay [10] concerns MCF7. Nature of the assay: Induction of apoptosis in human MCF7 cells assessed as early apoptotic cells level at cytotoxic IC50 level after 24 hrs by Annexin V/PI dual staining based flow cytometry (reference value: 0.46%). The assay is classed as functional.
The test system of assay [11] is MCF7. In words: Induction of apoptosis in human MCF7 cells assessed as late apoptotic cells level at cytotoxic IC50 level after 24 hrs by Annexin V/PI dual staining based flow cytometry (reference value: 1.52 %). The class given is functional.
Assay [12] relates to MCF7. Nature of the assay: Induction of apoptosis in human MCF7 cells assessed as necrotic cells level at cytotoxic IC50 level after 24 hrs by Annexin V/PI dual staining based flow cytometry (reference value: 3.66 %). The class given is functional.

For the compound `Cc1ccc(-c2nnc(N3CCN(C(=O)CN4CCN(c5ccc(Cl)cc5)CC4)CC3)nc2-c2ccc(C)cc2)cc1`, the IC50 turned out to be 660 µM in assay [1] and 567 µM in [2].
For `Cc1ccc(-c2nnc(N3CCN(C(=O)CN4CCN(c5ccccc5)CC4)CC3)nc2-c2ccc(C)cc2)cc1`, in that order: 914 µM and above 914 µM.
Turning to `COc1ccc(-c2nnc(N3CCN(C(=O)CN4CCN(c5ccc(Cl)cc5)CC4)CC3)nc2-c2ccc(OC)cc2)cc1`, the figures for the half-inhibitory concentration (IC50) in [1] and in assay [2] were 607 µM and above 814 µM, respectively.
For `COc1ccccc1N1CCN(CC(=O)N2CCN(c3nnc(-c4ccc(Cl)cc4)c(-c4ccc(Cl)cc4)n3)CC2)CC1`, in that order: 330 µM and 404 µM.
For the compound `COc1ccc(-c2nnc(N3CCN(C(=O)CN4CCN(c5ccc(OC)cc5)CC4)CC3)nc2-c2ccc(OC)cc2)cc1`, the IC50 in assay [1] and in assay [2] was above 821 µM in each case.
For the compound `O=C(CN1CCN(c2cccc(Cl)c2)CC1)N1CCN(c2nnc(-c3ccccc3)c(-c3ccccc3)n2)CC1`, the IC50 was found to be 56.3 µM in assay [1] and 178 µM in assay [2]. Also, the “inhibition (INH)” value in [3] is given as 26.06%; in assay [4], 31.36%; in assay [5], 41.48%; in assay [6] it was 56.59%; in assay [7] it was 61.16%; in assay [8], 70.18%. Also, the Activity in assay [9] is on record as 76.9%; in [10], 2.2%; in assay [11], 9.4%; in assay [12], 11.5%.
For the compound `COc1ccc(-c2nnc(N3CCN(C(=O)CN4CCN(c5ccccc5)CC4)CC3)nc2-c2ccc(OC)cc2)cc1`, the IC50 in assay [1] and in assay [2] was above 864 µM each time.
For the compound `COc1ccc(N2CCN(CC(=O)N3CCN(c4nnc(-c5ccccc5)c(-c5ccccc5)n4)CC3)CC2)cc1`, the half-inhibitory concentration (IC50) in assay [1] and in assay [2] was above 911 µM in each case.
Turning to `COc1cccc(N2CCN(CC(=O)N3CCN(c4nnc(-c5ccc(C)cc5)c(-c5ccc(C)cc5)n4)CC3)CC2)c1`, the IC50 in assay [1] was 867 µM; in assay [2], above 866 µM.
In the case of `O=C(CN1CCN(c2ccc(Cl)cc2)CC1)N1CCN(c2nnc(-c3ccccc3)c(-c3ccccc3)n2)CC1`, the half-inhibitory concentration (IC50) is 56.3 µM in assay [1] and 113 µM in assay [2]. The “inhibition (INH)” value in assay [6] came to 24.98%; in [7] it was 52.05%; in assay [8], 62.34%. The Activity in [9] was 76.4%; in assay [10], 2.1%; in assay [11] it was 10.3%; in [12], 11.2%.
For the compound `O=C(CN1CCN(c2ccccc2)CC1)N1CCN(c2nnc(-c3ccccc3)c(-c3ccccc3)n2)CC1`, the IC50 in assay [1] and in assay [2] was above 963 µM each time.
As for `COc1ccc(-c2nnc(N3CCN(C(=O)CN4CCN(c5ccccc5OC)CC4)CC3)nc2-c2ccc(OC)cc2)cc1`, the IC50 in [1] and in [2] was above 821 µM in each case.
On to `COc1ccc(-c2nnc(N3CCN(C(=O)CN4CCN(c5cccc(Cl)c5)CC4)CC3)nc2-c2ccc(OC)cc2)cc1`, for which the half-maximal inhibitory concentration (IC50) in assay [1] and in assay [2] was above 814 µM throughout.
Consider `O=C(CN1CCN(c2ccc(Cl)cc2)CC1)N1CCN(c2nnc(-c3ccc(Cl)cc3)c(-c3ccc(Cl)cc3)n2)CC1`, for which the IC50 in [1] and in assay [2] was above 803 µM each time.
For the compound `COc1ccc(-c2nnc(N3CCN(C(=O)CN4CCN(c5ccccc5Cl)CC4)CC3)nc2-c2ccc(OC)cc2)cc1`, the 50% inhibitory concentration (IC50) in assay [1] and in assay [2] was above 814 µM throughout.
For the compound `O=C(CN1CCN(c2ccccc2Cl)CC1)N1CCN(c2nnc(-c3ccc(Cl)cc3)c(-c3ccc(Cl)cc3)n2)CC1`, the IC50 is 396 µM in assay [1] and above 803 µM in assay [2].
Taken in the same sequence, the figures for `Cc1ccc(-c2nnc(N3CCN(C(=O)CN4CCN(c5cccc(Cl)c5)CC4)CC3)nc2-c2ccc(C)cc2)cc1` were 797 µM and 859 µM.
Consider `COc1ccc(N2CCN(CC(=O)N3CCN(c4nnc(-c5ccc(Cl)cc5)c(-c5ccc(Cl)cc5)n4)CC3)CC2)cc1`, for which the IC50 in assay [1] and in assay [2] was above 809 µM in each case.
For the compound `O=C(CN1CCN(c2ccccc2)CC1)N1CCN(c2nnc(-c3ccc(Cl)cc3)c(-c3ccc(Cl)cc3)n2)CC1`, the IC50 in assay [1] and in assay [2] was above 850 µM in each case.
`COc1cccc(N2CCN(CC(=O)N3CCN(c4nnc(-c5ccc(Cl)cc5)c(-c5ccc(Cl)cc5)n4)CC3)CC2)c1`: the values for the half-maximal inhibitory concentration (IC50) in [1] and in assay [2] were 149 µM and 202 µM, respectively. Besides, the Activity in assay [9] was 71.3%; in assay [10], 0.9%; in [11], 3.3%; in assay [12] it was 24.5%.
Regarding `COc1ccc(-c2nnc(N3CCN(C(=O)CN4CCN(c5ccc([N+](=O)[O-])cc5)CC4)CC3)nc2-c2ccc(OC)cc2)cc1`, the IC50 in [1] and in assay [2] was above 801 µM in each case.
With `COc1ccccc1N1CCN(CC(=O)N2CCN(c3nnc(-c4ccccc4)c(-c4ccccc4)n3)CC2)CC1`, the values for the IC50 in assay [1] and in assay [2] were 167 µM and 444 µM, respectively. The “inhibition (INH)” value in [3] is reported as 22.44%; in assay [4] it was 76.35%; in assay [5], 81.61%. Further, the inhibition entry in assay [6], in [7] and in assay [8] was “Active” each time. In addition, the Activity is 82.5% in [9], 0% in assay [10], 0.4% in assay [11] and 17.1% in [12].
On to `Cc1ccc(-c2nnc(N3CCN(C(=O)CN4CCN(c5ccc([N+](=O)[O-])cc5)CC4)CC3)nc2-c2ccc(C)cc2)cc1`, for which the 50% inhibitory concentration (IC50) is 845 µM in assay [1] and above 845 µM in assay [2].
For `O=C(CN1CCN(c2cccc(Cl)c2)CC1)N1CCN(c2nnc(-c3ccc(Cl)cc3)c(-c3ccc(Cl)cc3)n2)CC1`, in that order: above 803 µM and above 803 µM.
In the case of `COc1ccc(-c2nnc(N3CCN(C(=O)CN4CCN(c5cccc(OC)c5)CC4)CC3)nc2-c2ccc(OC)cc2)cc1`, the 50% inhibitory concentration (IC50) in assay [1] and in assay [2] was above 821 µM in each case.
Take `O=C(CN1CCN(c2ccc([N+](=O)[O-])cc2)CC1)N1CCN(c2nnc(-c3ccc(Cl)cc3)c(-c3ccc(Cl)cc3)n2)CC1`: the IC50 in [1] and in [2] was above 790 µM each time.
In the case of `O=C(CN1CCN(c2ccccc2Cl)CC1)N1CCN(c2nnc(-c3ccccc3)c(-c3ccccc3)n2)CC1`, the IC50 in [1] came to 263 µM; in [2], 350 µM.
Taken in the same sequence, the figures for `O=C(CN1CCN(c2ccc([N+](=O)[O-])cc2)CC1)N1CCN(c2nnc(-c3ccccc3)c(-c3ccccc3)n2)CC1` were above 886 µM and above 886 µM.
For `Cc1ccc(-c2nnc(N3CCN(C(=O)CN4CCN(c5ccccc5Cl)CC4)CC3)nc2-c2ccc(C)cc2)cc1`, in that order: 859 µM and above 859 µM.
Taken in the same sequence, the figures for `COc1cccc(N2CCN(CC(=O)N3CCN(c4nnc(-c5ccccc5)c(-c5ccccc5)n4)CC3)CC2)c1` were above 911 µM and 361 µM.
